Source: ChEMBL document CHEMBL2439972, “Synthesis, pharmacological and structural characterization, and thermodynamic aspects of GluA2-positive allosteric modulators with a 3,4-dihydro-2H-1,2,4-benzothiadiazine 1,1-dioxide scaffold” (J Med Chem, 2013)

How the values were obtained:
Glutamate receptor 2 [1] = target: T1, Glutamate receptor 2 (Rattus norvegicus, UniProt P19491); assay: Positive allosteric modulation of GluA2 receptor in rat embryonic cortex neuron assessed as increase of AMPA-induced membrane depolarization by FLIPR assay
How it was run: (§1)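 FLIPR version of the membrane-potential dye assay on primary rat embryonic cortical neurons, same principle on a different plate reader. Measures depolarization evoked by 300 μM AMPA. Outputs: EC2× (modulator concentration doubling the AMPA response), EC50, Emax normalized to the AMPA response (×1).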

[2] = target: Glutamate receptor 2 (Rattus norvegicus) (UniProt P19491); assay: Positive allosteric modulation of GluA2 receptor in rat embryonic cortex neuron assessed as increase of AMPA-induced membrane depolarization by FLIPR assay relative to AMPA; how it was run: as §1
[3] = target: Glutamate receptor 2 (Rattus norvegicus) (UniProt P19491); assay: Positive allosteric modulation of GluA2 receptor in rat embryonic cortex neuron assessed as concentration required to 2 fold increase of AMPA-induced membrane depolarization by FLIPR assay; how it was run: as §1
Glutamate receptor 2 [4] = target: T1, Glutamate receptor 2; assay: Positive allosteric modulation of GluA2 receptor in rat embryonic cortex neuron assessed as increase of AMPA-induced membrane depolarization by fluorescence assay
How it was run: (§2)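 Rat E16 cortical cells cultured 18 days (37 °C, 5% CO2) were loaded with membrane-potential dye for 1 h at room temperature and read on an imaging plate reader. After a 10 s baseline, AMPA (300 μM) was added for 3 min, then compound plus AMPA for 3 min. Signal was averaged over the last 15 s, as area under the curve. Outputs: EC2× (2-fold increase), EC50, Emax relative to AMPA alone (×1). Mean ± SEM (n).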

[5] = target: Glutamate receptor 2 (Rattus norvegicus) (UniProt P19491); assay: Positive allosteric modulation of GluA2 receptor in rat embryonic cortex neuron assessed as increase of AMPA-induced membrane depolarization by fluorescence assay relative to AMPA; how it was run: as §2
[6] = target: Glutamate receptor 2 (Rattus norvegicus) (UniProt P19491); assay: Positive allosteric modulation of GluA2 receptor in rat embryonic cortex neuron assessed as concentration required to 2 fold increase of AMPA-induced membrane depolarization by fluorescence assay; how it was run: as §2
[7] = Positive allosteric modulation of GluA2 receptor (unknown origin) expressed in Xenopus laevis oocytes assessed as concentration required to 2 fold increase of AMPA-induced membrane depolarization by voltage clamp assay; conditions: Oocyte
[8] = Binding affinity to rat LBD of GluA2 receptor L483Y and N754S mutant at 243 uM by isothermal titration calorimetry analysis

Glutamate receptor 2 (Rattus norvegicus), sequence (P19491 whole entry): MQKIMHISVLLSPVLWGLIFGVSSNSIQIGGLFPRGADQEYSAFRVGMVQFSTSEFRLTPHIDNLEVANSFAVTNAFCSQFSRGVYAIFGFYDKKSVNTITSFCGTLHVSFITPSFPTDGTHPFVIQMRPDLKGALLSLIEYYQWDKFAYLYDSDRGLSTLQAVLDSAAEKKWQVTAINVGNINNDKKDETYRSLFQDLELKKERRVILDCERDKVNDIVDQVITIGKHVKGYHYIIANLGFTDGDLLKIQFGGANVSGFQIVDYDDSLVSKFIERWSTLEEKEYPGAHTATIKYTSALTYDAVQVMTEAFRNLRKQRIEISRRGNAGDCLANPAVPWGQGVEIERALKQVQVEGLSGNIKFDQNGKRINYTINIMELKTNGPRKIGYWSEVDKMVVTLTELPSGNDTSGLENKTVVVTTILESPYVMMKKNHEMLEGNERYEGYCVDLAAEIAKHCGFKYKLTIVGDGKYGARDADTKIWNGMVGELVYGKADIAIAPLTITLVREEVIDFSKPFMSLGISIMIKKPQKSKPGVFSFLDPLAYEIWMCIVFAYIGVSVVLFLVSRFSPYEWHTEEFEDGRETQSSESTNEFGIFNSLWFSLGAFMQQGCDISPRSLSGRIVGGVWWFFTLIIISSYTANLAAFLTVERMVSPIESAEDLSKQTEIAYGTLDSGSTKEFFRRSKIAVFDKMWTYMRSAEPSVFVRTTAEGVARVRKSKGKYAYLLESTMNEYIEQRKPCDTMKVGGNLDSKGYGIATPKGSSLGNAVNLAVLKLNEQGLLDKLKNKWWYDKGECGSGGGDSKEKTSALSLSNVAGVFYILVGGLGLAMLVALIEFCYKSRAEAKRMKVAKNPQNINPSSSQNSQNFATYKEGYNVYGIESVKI
T1 sequence (P19491 whole entry): as above

Row | SMILES | EC50 (Glutamate receptor 2 [1]) [µM] | fold change (FC) [2] | Activity [3] [µM] | EC50 (Glutamate receptor 2 [4]) [µM] | fold change (FC) [5] | Activity [6] [µM] | Activity [7] [µM] | Kd [8] [µM]
1 | O=[N+]([O-])c1ccc2c(c1)S(=O)(=O)NCN2C1CC1 | 22.5 | 7 | 14 |  |  |  |  | 
2 | O=S1(=O)NCN(C2CC2)c2ccc(Cl)cc21 |  |  |  | 3.13 | 10.9 | 0.75 | 0.8 | 
3 | O=S1(=O)NCN(C2CC2)c2ccc(Br)cc21 |  |  |  | 4.83 | 9.3 | 1.27 |  | 
4 | O=S1(=O)NCN(C2CC2)c2ccccc21 |  |  |  | 4.17 | 8.5 | 0.73 |  | 
5 | O=S1(=O)NCN(C2CC2)c2ccc(C(F)(F)F)cc21 |  |  |  |  |  | > 100 |  | 

Results, then the compound that gave them:

Row | EC50 (Glutamate receptor 2 [1]) [µM] | fold change (FC) [2] | Activity [3] [µM] | EC50 (Glutamate receptor 2 [4]) [µM] | fold change (FC) [5] | Activity [6] [µM] | Activity [7] [µM] | Kd [8] [µM] | SMILES
6 |  |  |  | 2.5 | 9.2 | 0.47 |  |  | N#Cc1ccc2c(c1)S(=O)(=O)NCN2C1CC1
7 |  |  |  | 0.9 | 15 | 0.27 |  | 0.35 | O=S1(=O)NCN(C2CC2)c2ccc(F)cc21
8 |  |  |  |  | 8.7 | 5.13 |  |  | Cc1ccc2c(c1)S(=O)(=O)NCN2C1CC1
